ChEMBL document CHEMBL4190366, “Discovery and synthesis of novel Wogonin derivatives with potent antitumor activity in vitro” (Eur J Med Chem, 2017)
pIC50: −log10 of the molar value.

Key:
B16 = experiment: Cytotoxicity in mouse B16 cells assessed as reduction in cell viability incubated for 72 hrs by MTT assay; assay type: functional, cell-based; conditions: B16, 72 h
Method in brief: (§1)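 Cells pre-incubated 24 h at 37 °C, 5% CO2, then exposed to a range of compound concentrations for 72 h. Viability read as mitochondrial MTT-to-formazan conversion, absorbance at 570 nm.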

HepG2 = experiment: Cytotoxicity in human HepG2 cells assessed as reduction in cell viability incubated for 72 hrs by MTT assay; assay type: functional, cell-based; conditions: HepG2, 72 h; method in brief: as §1
MCF7 = experiment: Cytotoxicity in human MCF7 cells assessed as reduction in cell viability incubated for 72 hrs by MTT assay; assay type: functional, cell-based; conditions: MCF7, 72 h; method in brief: as §1
A549 = experiment: Cytotoxicity in human A549 cells assessed as reduction in cell viability incubated for 72 hrs by MTT assay; conditions: A549, 72 h

Compound | pIC50 (B16) | pIC50 (HepG2) | pIC50 (MCF7) | pIC50 (A549)
CN1CCN(CCCCOc2c(OCc3nc4ccccc4s3)cc(O)c3c(=O)cc(-c4ccccc4)oc23)CC1 | 5.56 | 5.26 | 5.31 | 5.97
COc1c(OCCCCN2CCN(C)CC2)cc(O)c2c(=O)cc(-c3ccc(F)cc3Br)oc12 | 5.46 | 5.67 | 5.51 | 5.53
O=c1cc(-c2ccccc2)oc2c(OCCCN3CCOCC3)c(OCc3ccccc3)cc(O)c12 | 5.00 | 5.61 | 5.06 | 5.05
COc1c(OCCCCN2CCN(C)CC2)cc(O)c2c(=O)cc(-c3ccc(F)cc3)oc12 | 5.36 | 5.55 | 5.41 | 5.65
COc1c(OCCCCN2CCN(C)CC2)cc(O)c2c(=O)cc(-c3ccc(Br)cc3)oc12 | 5.36 | 5.63 | 5.49 | 5.67
CN1CCN(CCOc2c(OCc3ccccc3)cc(O)c3c(=O)cc(-c4ccccc4)oc23)CC1 | 5.36 | 5.54 | 5.35 | 5.36
O=c1cc(-c2ccccc2)oc2c(OCCN(CCO)CCO)c(OCc3ccccc3)cc(O)c12 | 5.43 | 5.50 | 5.22 | 5.19
COc1ccccc1-c1cc(=O)c2c(O)cc(OCCCCN3CCN(C)CC3)c(OC)c2o1 | 5.03 | 5.63 | 5.27 | 5.17
O=c1cc(-c2ccccc2)oc2c(OCCCN3CCCC3)c(OCc3ccccc3)cc(O)c12 | 5.10 | 5.58 | 5.65 | 5.33
CCN(CC)CCCOc1c(OCc2ccccc2)cc(O)c2c(=O)cc(-c3ccccc3)oc12 | 5.31 | 5.52 | 5.49 | 5.44
COc1c(OCCCCN2CCN(C)CC2)cc(O)c2c(=O)cc(-c3cccc(F)c3)oc12 | 5.34 | 5.59 | 5.54 | 5.68
O=c1[nH]cc(F)c(=O)[nH]1 [FLUOROURACIL] | 5.92 |  | 4.83 | 
COc1c(OCCCCN2CCN(C)CC2)cc(O)c2c(=O)cc(-c3ccc([N+](=O)[O-])cc3)oc12 | 5.54 | 5.58 | 5.39 | 5.49
CN1CCN(CCCCOc2c(OCc3ccco3)cc(O)c3c(=O)cc(-c4ccccc4)oc23)CC1 | 5.45 | 5.39 | 5.56 | 5.44
CN1CCN(CCCCOc2c(OCc3cccs3)cc(O)c3c(=O)cc(-c4ccccc4)oc23)CC1 | 5.67 | 5.34 | 5.50 | 5.68
Cc1ccc(COc2cc(O)c3c(=O)cc(-c4ccccc4)oc3c2OCCCCN2CCN(C)CC2)cc1 | 5.48 | 5.29 | 5.65 | 5.49
